Rows were chosen to be rich in hits. Some 2.5% of all compounds tested hit in one or more screens of this group.
TRPC4 inh – TRPC4 (mouse) channel inhibition; Q9QUQ5; HEK293 TRPC4beta/mu-opioid, DAMGO-evoked Fluo4 calcium flux; stronger effect = lower value; B-score at 10 µM; 300,000 tested, 0.39% active;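 active = B-score over 3 SD under the library average, no early fluorescence shift, positive overall ratio signal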
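Assay system: TRPC4beta/mu-opioid receptor HEK293 cell line; compound dosing: single concentration per test compound; detection: Fluo4 Ca2+ flux fluorescence; evaluation: per-well B score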
TRPC4 act – opens the mouse TRPC4 cation channel; HEK293 TRPC4beta/mu-opioid, Fluo4 calcium fluorescence; stronger effect = higher value; B-score at 10 µM; 310,000 tested, 0.49% active; AID 2237;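 active = B-score above 5 SD of library B-scores, and initial fluorescence ratio not above library mean plus 5 SD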;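 also: positive B-score marks a calcium rise read as TRPC4 activation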
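System: HEK293 cells stably co-expressing mouse TRPC4beta and mu-opioid receptor; Schedule: Fluo4 dye loading 45 min at room temperature, 110 s recording; Detection: Fluo4 fluorescence, kinetic; Evaluation: B-scored integrated calcium fluorescence ratio; Controls: buffer (low) and maximal DAMGO (high).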
TRPC4 potent – allosteric potentiators of mouse TRPC4 channel; Q9QUQ5; HEK293 TRPC4beta/mu-opioid, DAMGO EC20, Fluo-4 Ca2+ flux; stronger effect = higher value; B-score at 10 µM; 310,000 tested, 0.42% active;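 active = B-score of calcium response area above 5 SD of library B-scores, with initial fluorescence ratio within 5 SD of library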;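 also: B-score of integrated fluorescence ratio over time as area under calcium response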
TRPC6 inh – mouse TRPC6 channel inhibition | Q61143 | HEK293-TRPC6, membrane potential dye, ACh-evoked depolarization; stronger effect = lower value | B-score at 10 µM | 310,000 tested, 1.1% active | AID 2553;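 active = B-score under library mean minus 3 SD, initial fluorescence not abnormally high, positive integrated signal ratio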;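 also: B-score derived from integrated fluorescence ratio over the kinetic read; more negative B-score means stronger inhibition of depolarization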
DSG3 Ab inh – human desmoglein-3 autoantibody binding inhibition; AID 588358; DSG3-coupled beads, scFv-anti-DSG3-GFP binding, flow cytometry; stronger effect = lower value; P32926; binding (percent of control), % at 10 µM; 310,000 tested, 0.48% active;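 active = binding more than 3 SD below its plate's average and above zero; inconclusive = below that plate limit but binding exactly zero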;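 also: hits lower antibody fragment binding to DSG3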
Target sequence (P32926 whole entry, looked up, the tested form may be a part): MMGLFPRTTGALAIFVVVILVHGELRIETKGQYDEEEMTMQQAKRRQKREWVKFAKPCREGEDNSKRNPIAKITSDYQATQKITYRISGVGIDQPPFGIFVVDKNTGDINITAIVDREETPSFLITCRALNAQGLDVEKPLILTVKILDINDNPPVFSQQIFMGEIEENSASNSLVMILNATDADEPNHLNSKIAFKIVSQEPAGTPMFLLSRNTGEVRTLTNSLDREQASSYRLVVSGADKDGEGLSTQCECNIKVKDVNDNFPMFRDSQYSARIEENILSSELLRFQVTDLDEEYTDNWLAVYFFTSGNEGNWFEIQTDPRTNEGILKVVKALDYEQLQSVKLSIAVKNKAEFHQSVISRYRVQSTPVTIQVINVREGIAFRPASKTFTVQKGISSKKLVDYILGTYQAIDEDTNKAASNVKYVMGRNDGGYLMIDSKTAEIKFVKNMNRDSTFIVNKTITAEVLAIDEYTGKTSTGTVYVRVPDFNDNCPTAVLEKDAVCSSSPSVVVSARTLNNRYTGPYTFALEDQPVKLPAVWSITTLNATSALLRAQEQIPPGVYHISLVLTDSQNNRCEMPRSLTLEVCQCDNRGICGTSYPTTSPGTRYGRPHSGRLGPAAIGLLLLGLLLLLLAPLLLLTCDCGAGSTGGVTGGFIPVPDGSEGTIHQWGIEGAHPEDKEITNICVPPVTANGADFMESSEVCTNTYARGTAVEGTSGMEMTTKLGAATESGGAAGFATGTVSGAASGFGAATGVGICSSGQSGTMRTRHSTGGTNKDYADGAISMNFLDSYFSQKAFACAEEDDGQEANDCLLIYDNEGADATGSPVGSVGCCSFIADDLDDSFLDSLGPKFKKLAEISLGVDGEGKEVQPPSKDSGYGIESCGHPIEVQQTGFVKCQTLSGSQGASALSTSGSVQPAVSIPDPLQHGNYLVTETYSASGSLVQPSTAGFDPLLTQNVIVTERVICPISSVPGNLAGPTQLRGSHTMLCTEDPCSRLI
TRPC6 activator – activates the mouse TRPC6 cation channel | Q61143 | HEK293-TRPC6 membrane potential dye fluorescence; stronger effect = higher value | 310,000 tested, 0.13% active | AID 2550 | B-score at 10 µM;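 active = B-score of the integrated fluorescence ratio above library mean plus 3 SD, and starting fluorescence ratio within library mean plus 5 SD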;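 also: higher score means more depolarization so channel activation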
Numbers without * were called inactive; i = inactive; ? = inconclusive; . = no result given.

SMILES	TRPC4 inh	TRPC4 act	TRPC4 potent	TRPC6 inh	DSG3 Ab inh	TRPC6 activator
CCN(CC1COc2ccccc2O1)C(=S)NCCCN(C)C (configuration not stated)	i	i	12*	i	102	i
COc1ccc(Nc2nc3c(C)cccn3c(=O)c2C=NCc2ccccc2)cc1	.	i	i	i	70*	i
CCN(CC)CCOC(=O)c1cccc(Br)c1	i	i	27*	i	111	i
O=[N+]([O-])c1ccc(C2CNC(c3ccccc3)O2)cc1 (configuration not stated)	i	i	14*	i	.	i
CN(C)CCCN=c1cc(-c2ccccc2)oc2ccc(Cl)cc12	.	.	.	.	106	.
CCN1CCN(c2ccc(S(=O)(=O)N3CCCCC3)cc2NC(=O)c2ccc(OC(F)F)cc2)CC1	i	i	i	i	41	i
COc1ccccc1N(C(=O)c1snc(C(N)=O)c1N)C(C(=O)NC1CCCC1)c1ccc2ncccc2c1 (configuration not stated)	-6*	i	i	i	102	i
CCc1c(C(=O)N2CCCN(C)CC2)csc1C	-6*	i	i	i	107	i
CCN(CC)C(=O)N1c2ccccc2C=Cc2ccccc21	i	i	i	i	100	i
COCCn1ccc2c(OCC(=O)NCc3ccc(C)cc3)cccc2c1=O	i	i	i	i	98	i
CCCc1nc2ccccc2n1CCOc1ccccc1	-6*	i	i	i	111	i
Cn1c(=O)c2c(nc(N3CCOCC3)n2CCc2ccccc2)n(C)c1=O	i	i	i	i	103	i
CCn1c(/C=C/c2ccccc2)nc2ccccc21	i	i	i	i	100	i
CCN(CC)c1ccc(/C=N/N2C(=O)c3ccccc3C2=O)cc1	i	i	i	i	63*	i
Cc1cc(OCC(O)CN)ccc1Cl (configuration not stated)	i	143*	i	i	102	i
Cc1cc(NC(=O)Cn2c(=O)n(CCCCC(=O)NC3CCN(Cc4ccccc4)CC3)c(=O)c3ccccc32)n[nH]1	i	i	11*	i	.	i
CCCC(=O)Nc1ccc(OCC(=O)OC)cc1	i	i	i	i	103	i
CCCn1c(N2CCN(S(=O)(=O)Cc3ccccc3)CC2)nc2ccccc21	i	i	22*	i	56*	i
COCC1CCN(Cc2cn(-c3ccccc3F)nc2-c2cc(C)sc2C)CC1	i	96*	i	i	97	i
CCOc1ccc(S(=O)(=O)N(C)c2ccc(OCC(=O)N3c4ccc(C)cc4C4CN(C)CCC43)cc2)cc1 (configuration not stated)	i	i	i	i	102	i
COc1cc(OC)c(C2N(C)c3ccccc3N2C)cc1OC	-6*	i	i	i	.	i
Cc1cc(C)nc(/N=C(\N)Nc2ccccc2-c2ccccc2)n1	-6*	i	i	i	78	i
COc1ccc(CCN2CC(C(=O)NCCc3cnn(C)c3)CCC2=O)cc1 (configuration not stated)	i	i	i	i	.	i
CCc1ccc(OC)c(S(=O)(=O)Nc2ccc(Cc3ccncc3)cc2)c1	i	i	i	i	98	i
O=C(O)/C=C\C(=O)Nc1ccc(N2CCN(c3ccc(Cl)cc3)CC2)cc1	i	i	i	i	106	i
SMILES	TRPC4 inh	TRPC4 act	TRPC4 potent	TRPC6 inh	DSG3 Ab inh	TRPC6 activator
COC(=O)CSc1nnc2n(C3CCCCC3)c(=O)c3c4c(sc3n12)CCCC4	-6*	i	i	i	102	i
Cc1ccccc1N(C(=O)c1snc(C(N)=O)c1N)C(C(=O)NC1CCCC1)c1ccco1 (configuration not stated)	-8*	i	i	i	105	i
O=C(Nc1oc2ccccc2c(=O)c1-c1ccccc1)c1ccco1	.	.	.	.	101	.
Cc1cccc(NS(=O)(=O)c2ccc(C(=O)N3CC(C)OC(C)C3)cc2)c1C (configuration not stated)	i	i	i	i	96	i
CCN1CCN(CCOc2ccc(Br)cc2C)CC1	i	i	i	i	97	i
O=C1C=C(O)c2c(O)cc(O)c(O)c2C1=O	i	i	i	i	79*	i
COc1cc2c(cc1OC)CN(S(=O)(=O)c1cccs1)CC2	i	i	i	i	94	i
Cc1c(Cl)cccc1NC(=S)NCC(c1cccnc1)N(C)C (configuration not stated)	i	85*	i	i	88	i
CCN(CC)S(=O)(=O)c1ccc(N2CCCC2)c(NC(=O)C2=COCCO2)c1	i	i	i	i	103	i
CCCCc1ccc(N/C(N)=N/c2nc(C)cc(C)n2)cc1	i	77*	i	i	100	i
O=C(CN1CCN(c2ccccc2O)CC1)Nc1cc([N+](=O)[O-])ccc1Cl	i	i	i	i	85	i
C[C@H](C(=O)CC(=O)OC(C)(C)C)[C@H](O)c1ccccc1	i	i	i	i	106	i
CC1CCCN(S(=O)(=O)c2ccc(S(=O)(=O)N3CCC4(CC3)OCCO4)cc2)C1 (configuration not stated)	i	i	i	i	68*	i
CC1CCCN(CCCNC(=O)c2coc3nc4ccccc4nc23)C1 (configuration not stated)	i	i	i	i	112	i
O=C(CSc1nc(-c2ccccc2)cc(=O)[nH]1)NCc1ccc2c(c1)OCO2	i	i	i	i	68*	i
